# Assay outcomes as filed in PubChem BioAssay.
# Rows were chosen to be rich in hits. Some 2.3% of all compounds tested hit in one or more screens of this group.
# TRPC6 inhibitor: blocks the mouse TRPC6 cation channel. Q61143. HEK293-TRPC6, membrane potential dye, ACh-evoked depolarization; stronger effect = lower value. B-score at 10 µM. actives 1.1% (n = 310,000). AID 2553;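 active = B-score under library mean minus 3 SD, initial fluorescence not abnormally high, positive integrated signal ratio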;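 note: B-score derived from integrated fluorescence ratio over the kinetic read; more negative B-score means stronger inhibition of depolarization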
# Target sequence (Q61143 whole entry, looked up): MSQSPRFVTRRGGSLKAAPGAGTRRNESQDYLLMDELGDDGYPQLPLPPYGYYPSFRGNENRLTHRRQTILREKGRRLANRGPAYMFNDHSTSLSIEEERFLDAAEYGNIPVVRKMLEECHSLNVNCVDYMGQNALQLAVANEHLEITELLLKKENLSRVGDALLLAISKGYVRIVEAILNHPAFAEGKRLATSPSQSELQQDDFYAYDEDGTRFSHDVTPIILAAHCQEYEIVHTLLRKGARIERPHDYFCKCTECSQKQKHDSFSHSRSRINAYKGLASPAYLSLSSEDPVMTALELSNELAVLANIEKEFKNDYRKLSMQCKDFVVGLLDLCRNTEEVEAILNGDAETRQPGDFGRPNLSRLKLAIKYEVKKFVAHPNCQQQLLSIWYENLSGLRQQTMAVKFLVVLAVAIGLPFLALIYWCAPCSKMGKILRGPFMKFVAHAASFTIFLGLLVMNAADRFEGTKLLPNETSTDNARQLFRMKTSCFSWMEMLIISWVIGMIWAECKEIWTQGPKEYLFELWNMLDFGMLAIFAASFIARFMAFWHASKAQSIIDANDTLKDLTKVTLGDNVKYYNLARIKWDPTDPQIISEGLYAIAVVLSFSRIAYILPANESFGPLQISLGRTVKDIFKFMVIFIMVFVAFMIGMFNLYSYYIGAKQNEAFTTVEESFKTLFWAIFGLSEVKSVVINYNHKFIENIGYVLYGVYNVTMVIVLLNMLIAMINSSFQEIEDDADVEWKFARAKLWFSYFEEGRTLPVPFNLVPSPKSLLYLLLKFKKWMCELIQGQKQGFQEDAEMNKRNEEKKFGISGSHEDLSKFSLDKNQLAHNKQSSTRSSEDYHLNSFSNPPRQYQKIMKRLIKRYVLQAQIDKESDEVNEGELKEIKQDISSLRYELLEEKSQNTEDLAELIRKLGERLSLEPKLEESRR
# TRPC4 potent: TRPC4 (mouse) allosteric potentiation. actives 0.42% (n = 310,000). B-score at 10 µM. HEK293 TRPC4beta/mu-opioid, DAMGO EC20, Fluo-4 Ca2+ flux; stronger effect = higher value;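 active = B-score of calcium response area above 5 SD of library B-scores, with initial fluorescence ratio within 5 SD of library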;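 note: B-score of integrated fluorescence ratio over time as area under calcium response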
# TRPC4 agonist: activators of mouse TRPC4 channel | Q9QUQ5 | HEK293 TRPC4beta/mu-opioid, Fluo4 calcium fluorescence; stronger effect = higher value | B-score at 10 µM | actives 0.49% (n = 310,000) | AID 2237;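 active = B-score above 5 SD of library B-scores, and initial fluorescence ratio not above library mean plus 5 SD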;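 note: positive B-score marks a calcium rise read as TRPC4 activation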
#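 Assay system: HEK293 cells stably co-expressing mouse TRPC4beta and mu-opioid receptor / Timing: Fluo4 dye loading 45 min at room temperature, 110 s recording / Signal: Fluo4 calcium-sensitive dye fluorescence, kinetic, 1 Hz baseline / Read-out: integrated baseline-normalised fluorescence ratio, converted to per-well B score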
# TRPC4 block: blocks the mouse TRPC4 cation channel | Q9QUQ5 | HEK293 TRPC4beta/mu-opioid, DAMGO-evoked Fluo4 calcium flux; stronger effect = lower value | B-score at 10 µM | actives 0.39% (n = 300,000) | AID 2247;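 active = B-score over 3 SD under the library average, no early fluorescence shift, positive overall ratio signal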
#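 Assay system: HEK293 cells with stable TRPC4beta plus mu-opioid receptor expression; Probe or stimulus: DAMGO in two steps, submaximal then maximal; Dosing: single-point compound dosing; Measured by: Fluo4 calcium-dye fluorescence, kinetic read; Read-out basis: B score from integrated Fluo4 fluorescence ratio.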
# TRPC6 act: activates the mouse TRPC6 cation channel | actives 0.13% (n = 310,000) | B-score at 10 µM | AID 2550 | HEK293-TRPC6 membrane potential dye fluorescence; stronger effect = higher value | Q61143;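 active = B-score of the integrated fluorescence ratio above library mean plus 3 SD, and starting fluorescence ratio within library mean plus 5 SD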;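 note: higher score means more depolarization so channel activation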
# Starred values were filed as active, the others as inactive; i = inactive.
SMILES,TRPC6 inhibitor,TRPC4 potent,TRPC4 agonist,TRPC4 block,TRPC6 act
COc1ccc([N+](=O)[O-])cc1N(CC(O)CN(CC(C)C)CC(C)C)S(=O)(=O)c1ccccc1 (stereo unspecified),i,i,i,i,i
COc1ccc(Cl)cc1NC(=O)CCN1CCN(Cc2ccccc2)CC1,i,i,i,i,i
CCc1ccc(C(=O)NNC(=O)CCN2CCN(Cc3ccccc3)CC2)cc1,i,12*,i,i,i
Cc1cc(N2CCOCC2)nc(N2CCOCC2)n1,i,i,i,i,i
CCOc1ccc(-n2c(SCC(=O)O)nc3sc4c(c3c2=O)CCCC4)cc1,i,16*,i,i,i
COc1ccc2ccccc2c1/C=N/NC(=O)c1cccc(Br)c1,i,i,i,i,i
Cc1ccc(N=C2C(=O)Nc3ccccc32)cc1,i,i,i,i,i
CCOC(=O)c1cnc2ccc(C(=O)OC)cc2c1NCCc1ccc(OC)c(OC)c1,i,i,i,i,i
O=C(Nc1ccc(Br)cc1)c1cccc(-n2cnnn2)c1,i,i,i,i,i
NC(=O)NCCN1CCN(c2ncc(C(F)(F)F)cc2Cl)CC1,i,15*,i,i,i
COc1ccc(-c2cc(C(F)(F)F)nc(N3CCN(C)CC3)n2)cc1,i,15*,i,i,i
CCCCn1nnnc1SCC(=O)c1cc(Cl)ccc1OC,i,i,i,i,i
CC(=O)c1c(C)[nH]c(C(=O)Nc2ccc(C)cc2Br)c1C,i,i,i,i,i
CC(=O)Nc1ccc(NC(=O)CC(NC(=O)c2ccccc2)c2ccccc2)cc1 (stereo unspecified),i,i,i,i,i
O=c1c2cc(Cl)ccc2nc(-c2ccc(Cl)c(Cl)c2)n1O,i,i,237*,i,i
CC(C)n1cc(C(=O)N2CCCC(N3CCN(c4cccc(Cl)c4)CC3)C2)cn1 (stereo unspecified),i,i,i,i,i
COc1ccccc1NS(=O)(=O)c1cccc(C(=O)NC2CCN(Cc3ccccc3)CC2)c1,i,i,52*,-8*,i
O=C(Nc1nnc(-c2ccc3c(c2)CCCC3)o1)c1ccccc1,i,i,66*,i,i
NC(=O)c1ccc(N2CCN(c3ncc(C(F)(F)F)cc3Cl)CC2)cc1,i,17*,i,i,i
COc1ccc(C(CNC(=O)Cc2ccc(-c3ccccc3)cc2)N(C)C)cc1 (stereo unspecified),i,i,202*,i,i
Cc1ccc(C)c(NC(=O)c2cc(=O)c3ccccc3o2)c1,i,12*,i,i,i
COc1cc(-c2noc(C)c2-c2ccc(N(C)C)nc2)cc(OC)c1OC,i,i,66*,i,i
COc1ccc(CNC(=O)COC(=O)C2CCN(S(=O)(=O)c3ccccc3C(F)(F)F)CC2)cc1,i,i,i,i,i
Clc1ccc2nc(CN3CCCCC3)cn2c1,i,i,i,i,i
O=S(=O)(CCc1ccncc1)c1ccc(Cl)cc1,i,i,i,i,i
SMILES,TRPC6 inhibitor,TRPC4 potent,TRPC4 agonist,TRPC4 block,TRPC6 act
Cn1c(=O)[nH]c(=O)c2c1nc(N1CCN(Cc3ccccc3)CC1)n2CCCc1ccccc1,i,i,i,i,i
O=C(c1ccccc1)N(Cc1ccc(F)cc1)Cc1nc2ccccc2c(=O)[nH]1,i,12*,i,i,i
Cc1ccc(OCC(O)CN2CCN(Cc3ccc4c(c3)OCO4)CC2)cc1C (stereo unspecified),i,i,i,i,i
C/C(=N\O)C(=O)OC1CC(C)CCC1C(C)C (stereo unspecified),i,13*,i,i,i
COc1ccc(C(CNC(=O)c2cccc3cccnc23)N(C)C)cc1 (stereo unspecified),i,i,108*,-7*,i
Oc1cccc(C2c3[nH]c4ccccc4c3CCN2Cc2ccoc2)c1 (stereo unspecified),i,i,i,i,i
